In article PMC10078363 (Journal of Pineal Research, 2022):
Read-outs that look alike come from different tables or passages of the source.

What was measured:
murine Abcg2 [1] = target: T1, murine Abcg2 (Mus musculus, UniProt Q7TMS5); assay type: in vivo, mice; settings: 30 min after i.v. melatonin 10 mg/kg
T1 sequence (Q7TMS5 1-657): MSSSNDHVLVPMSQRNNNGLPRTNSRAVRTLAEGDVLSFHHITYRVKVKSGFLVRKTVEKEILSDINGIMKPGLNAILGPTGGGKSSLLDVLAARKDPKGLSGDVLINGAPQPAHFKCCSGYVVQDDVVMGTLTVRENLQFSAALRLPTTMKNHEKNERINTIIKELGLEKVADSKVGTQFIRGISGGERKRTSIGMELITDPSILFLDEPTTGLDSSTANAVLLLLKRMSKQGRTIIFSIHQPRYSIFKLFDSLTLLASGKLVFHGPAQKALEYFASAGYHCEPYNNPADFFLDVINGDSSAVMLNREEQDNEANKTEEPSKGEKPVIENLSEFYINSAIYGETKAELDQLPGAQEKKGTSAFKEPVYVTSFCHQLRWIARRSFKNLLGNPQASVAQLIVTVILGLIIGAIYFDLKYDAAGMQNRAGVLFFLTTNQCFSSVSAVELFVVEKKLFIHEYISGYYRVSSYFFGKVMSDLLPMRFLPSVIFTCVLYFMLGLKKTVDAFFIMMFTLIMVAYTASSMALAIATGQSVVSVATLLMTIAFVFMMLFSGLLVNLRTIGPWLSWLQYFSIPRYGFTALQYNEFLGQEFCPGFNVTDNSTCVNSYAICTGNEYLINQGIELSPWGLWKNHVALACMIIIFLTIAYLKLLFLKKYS

ovine ABCG2 = assay: Transepithelial transport assay in MDCK‐II cells transduced with ovine ABCG2; assay type: in vitro ADME; settings: oABCG2 MDCK‐II, +Ko143 (1 µM); Mel 10 µM, 6‐SO‐Mel 8 µM, 6‐OH‐Mel 10 µM
In short: (§1)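 MDCK-II monolayers, parental or transduced with an ABCG2 variant, in Hanks' balanced salt solution with 25 mM HEPES. Both sides are refreshed with or without Ko143 (1 µM). Test compound (8–10 µM) is added to one side, and the opposite side is sampled at 1, 2, 3 and 4 h. Analysis is by HPLC-UV at 310 nm. Ratio is apically directed % over basolaterally directed % at 4 h; n ≥ 3, mean ± SD.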

[2] = Transepithelial transport assay in parental MDCK‐II cells; assay type: in vitro ADME, canine; settings: dog, with Ko143 1 µM
In short: as §1

murine Abcg2 [3] = assay type: in vivo, mice; settings: female, FVB/N, mouse, intravenous, 10 mg/kg body weight, Abcg2−/− lactating female mice, 30 min after i.v. melatonin 10 mg/kg
murine Abcg2 [4] = target: T1, murine Abcg2; assay: Transepithelial transport assay in MDCK‐II cells transduced with murine Abcg2; assay type: in vitro ADME; settings: mAbcg2 MDCK‐II, +Ko143 (1 µM); Mel 10 µM, 6‐SO‐Mel 8 µM, 6‐OH‐Mel 10 µM
In short: as §1

human ABCG2 = assay: Transepithelial transport assay in MDCK‐II cells transduced with human ABCG2; assay type: in vitro ADME; settings: with Ko143 1 µM
In short: as §1

murine Abcg2 [5] = assay type: in vivo; settings: male, FVB/N, mouse, plasma, oral, 10 mg/kg body weight, Abcg2−/− male mice, 1 h after oral melatonin 10 mg/kg
In short: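 Male Abcg2−/− and wild-type mice (FVB/N background, n = 8) are dosed orally in the morning with 10 mg/kg melatonin in 10% ethanol/40% PEG/50% saline. Plasma and tissues are taken at 1 h. Samples are precipitated with acetonitrile, then a melatonin-d4 internal standard is added. Analysis is LC-MS/MS on C18 with a water/methanol gradient (1 mM ammonium formate, 0.01% formic acid). Hydroxylated metabolites are reported as arbitrary units. Groups are compared by t-test or Mann–Whitney.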

[6] = wild‐type lactating female mice

SMILES	Milk levels (relative abundance) (murine Abcg2 [1]; Abcg2−/− lactating female mice) [arbitrary units]	Milk to plasma ratio (relative abundance) (murine Abcg2 [1]; Abcg2−/− lactating female mice) [arbitrary units]	Fold higher milk concentration/levels in wild‐type compared with Abcg2−/− (murine Abcg2 [1]; lactating female mice)	Fold higher milk to plasma ratio in wild‐type compared with Abcg2−/− (murine Abcg2 [1]; lactating female mice)	Milk levels (relative abundance) (murine Abcg2 [1]; [6]) [arbitrary units]	Milk to plasma ratio (relative abundance) (murine Abcg2 [1]; [6]) [arbitrary units]	Relative efflux transport ratio (basal to apical % / apical to basal %) at 4 h (ovine ABCG2)	efflux ratio at 4 h [2]	concentration at 30 min (murine Abcg2 [3]; milk, Milk concentration) [ng/mL]	Kp at 30 min (murine Abcg2 [3]; milk, Milk to plasma ratio)	concentration at 30 min (murine Abcg2 [3]; plasma, Plasma concentration) [ng/mL]	Relative efflux transport ratio (basal to apical % / apical to basal %) at 4 h (murine Abcg2 [4])	efflux ratio at 4 h (human ABCG2)	concentration at 1 h (murine Abcg2 [5]) [ng/mL]
COc1ccc2[nH]c(O)c(CCNC(C)=O)c2c1 [2‐OH‐Mel, 2‐hydroxymelatonin]	1.42 ± 0.66	1.75 ± 0.29	around twofold	around twofold	2.90 ± 1.24	3.68 ± 1.34	–	–	–	–	–	–	–	–
COc1ccc2[nH]cc(CCNC(C)=O)c2c1 [melatonin]	–	–	almost twofold	–	–	–	0.99 ± 0.11	1.05 ± 0.06	6340 ± 3870	0.02 ± 0.01	288000 ± 89300	1.00 ± 0.06	1.02 ± 0.07	9.39 ± 4.59
